From ChEMBL document CHEMBL1140540, “Investigating the antiproliferative activity of quinoline-5,8-diones and styrylquinolinecarboxylic acids on tumor cell lines” (Bioorg Med Chem Lett, 2007) come the findings set out here.

SMILES strings stand for the structures. pIC50: −log10 of the molar value. Where only a bound is given, the exact number is not on record here.

One data set relates to P388. Description: Antiproliferative activity against mouse P388 cells by MTT assay. The class given is functional, cell-based.
Conditions: not given
The method, boiled down:
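P388 cells in RPMI 1640 with 2 mM L-glutamine, 1.5 g/L NaHCO3, 4.5 g/L glucose, 1.0 mM pyruvate and 10% FBS, at 37 °C in 5% CO2. Plated 24 h before treatment, then exposed 72 h to varying concentrations. MTT 4 h at 37 °C, DMF/SDS lysis, OD570 after 24 h. IC50 from triplicates, 3–7 repeat experiments.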
`CCCC(=O)NC1=CC(=O)c2ccc(C)nc2C1=O` had a pIC50 of 5.82.
The same measure, in the same setting: in the case of `CC(=O)NC1=CC(=O)c2ccc(C)nc2C1=O` it was 5.79.
In the case of `Cc1ccc2c(n1)C(=O)C(N)=CC2=O`, the pIC50 was 4.99.
On the same count and under the same terms, in the case of `O=[N+]([O-])c1cc([N+](=O)[O-])c2cccnc2c1O` it was 5.15; in that of `O=C(O)c1ccc2nc(/C=C/c3ccc(Cl)cc3)ccc2c1`, 3.93; in that of `O=C(O)c1ccc2nc(/C=C/c3ccccc3O)ccc2c1`, 4.29.
With `O=C(O)c1ccc(C(=O)O)c2nc(/C=C/c3ccccc3Br)ccc12`, the pIC50 was 4.05.
In turn, `COc1cccc(/C=C/c2ccc3c(C(=O)O)cccc3n2)c1` had a pIC50 of 4.00.
The same measure, in the same setting: in the case of `O=C(O)c1ccc2nc(/C=C/c3cccc(Cl)c3)ccc2c1` it was 3.96.
On to `O=C(O)c1cccc2nc(/C=C/c3ccc(Br)cc3)ccc12`, for which the pIC50 is 3.96.
Still for that read-out and setting: to `O=[N+]([O-])c1cc([N+](=O)[O-])c2ccc(/C=C/c3ccc(Cl)cc3)nc2c1O` belongs 5.15; to `O=C(O)c1cc([N+](=O)[O-])c2ccc(/C=C/c3ccccc3Cl)nc2c1O`, 3.80; to `Cc1ccc2c(n1)C(=O)C(NC(=O)CCc1ccccc1)=CC2=O`, 5.84.
The same measure, in the same setting: to `Cc1ccc2c(n1)C(=O)C(NC(=O)/C=C/c1ccccc1)=CC2=O` belongs 5.62.
Same read-out and setting: in the case of `O=C(O)c1cccc2ccc(/C=C/c3ccccc3O)nc12` it was 4.87; in that of `O=C(O)c1ccc(C(=O)O)c2nc(/C=C/c3ccc(Cl)cc3)ccc12`, 3.96.
In turn, `CCC(=O)NC1=CC(=O)c2ccc(C)nc2C1=O` gave a pIC50 of 5.84.
Same read-out and setting: to `O=C(O)c1ccc(C(=O)O)c2nc(/C=C/c3cccc(Cl)c3)ccc12` belongs 3.94; to `COC1=CC(=O)c2ccc(C)nc2C1=O`, 5.21; to `COc1ccc(/C=C/c2ccc3c([N+](=O)[O-])cc([N+](=O)[O-])c(O)c3n2)cc1`, 4.10.
Same read-out and setting: in the case of `O=C(O)c1cccc2ccc(/C=C/c3ccc(Cl)cc3)nc12` it was 4.81.
The same measure, in the same setting: to `CC(=O)Nc1cc(NC(C)=O)c2ccc(/C=C/c3ccccc3Br)nc2c1OC(C)=O` belongs 5.18; to `COc1ccc(/C=C/c2ccc3c([N+](=O)[O-])cc(C(=O)O)c(O)c3n2)cc1`, 3.83.
In turn, `O=C(O)c1ccc(C(=O)O)c2nc(/C=C/c3ccccc3Cl)ccc12` showed a pIC50 of 3.94.

Another data set concerns SK-N-MC. The data set is described as follows: Antiproliferative activity against human SK-N-MC cells by MTT assay. The data set is classed as functional, cell-based.
Conditions: not given
The method, boiled down:
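SK-N-MC cells in MEM with 10% (v/v) FBS, 1.0 mM sodium pyruvate, 1% non-essential amino acids, L-glutamine, penicillin/streptomycin and fungizone. Plated 24 h before dosing and exposed 72 h to varying concentrations. MTT added for 4 h at 37 °C, then DMF/SDS lysis, with OD570 read after 24 h. IC50 from triplicate wells, experiments repeated 3–7 times.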
As for `CC(=O)NC1=CC(=O)c2ccc(C)nc2C1=O`, the pIC50 was < 5.20.
Same read-out and setting: in the case of `O=[N+]([O-])c1cc([N+](=O)[O-])c2cccnc2c1O` it was < 5.20; in that of `COC1=CC(=O)c2ccc(C)nc2C1=O`, 5.37.

The test system of the next data set is P388. Description: Antiproliferative activity against mouse P388 cells at 0.1 uM by MTT assay. The data set is classed as functional.
Conditions: not given
An outline of the steps:
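P388 cells in RPMI 1640 with 2 mM L-glutamine, 1.5 g/L NaHCO3, 4.5 g/L glucose, 1.0 mM pyruvate and 10% FBS, at 37 °C in 5% CO2. Plated 24 h before treatment, then 72 h exposure at a single concentration. MTT readout: 4 h MTT, DMF/SDS lysis, OD570 after 24 h. Value expressed as percent inhibition of proliferation.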
Compound `Oc1cccc2ccc(/C=C/c3cccc(Cl)c3)nc12` yielded an inhibition at 0.1 µM of 15%.
Turning to `COc1cccc(/C=C/c2ccc3c(C(=O)O)ccc(C(=O)O)c3n2)c1`, testing at 0.1 µM gave an inhibition of 25%.
Consider `COc1ccc(/C=C/c2ccc3c(NC(C)=O)cc(NC(C)=O)c(OC(C)=O)c3n2)c(OC)c1`, for which at 0.1 µM the inhibition was 20%.
Same read-out and setting: in the case of `O=C(O)c1cccc2nc(/C=C/c3ccccc3O)ccc12` it was 30%; in that of `O=C(O)c1ccc2ccc(/C=C/c3ccccc3O)nc2c1`, 30%.

System in a further data set: not listed separately
Description: Lipophilicity, log K of the compound. The data set is classed as physicochemical. Particulars: HPLC. An outline of the steps: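 Hydrophobicity determined by HPLC.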
As to `Oc1cccc2ccc(/C=C/c3cccc(Cl)c3)nc12`, the “log K” value was determined as 1.5395.
Still for that read-out and setting: in the case of `CC(=O)NC1=CC(=O)c2ccc(C)nc2C1=O` it was 0.2227.
The same measure, in the same setting: to `O=[N+]([O-])c1cc([N+](=O)[O-])c2cccnc2c1O` belongs 0.7154.
Consider `O=C(O)c1ccc2nc(/C=C/c3ccc(Cl)cc3)ccc2c1`, for which the “log K” value was determined as 1.6043.
Same read-out and setting: in the case of `O=C(O)c1ccc2nc(/C=C/c3ccccc3O)ccc2c1` it was 1.3842; in that of `O=C(O)c1ccc(C(=O)O)c2nc(/C=C/c3ccccc3Br)ccc12`, 1.2062.
Same read-out and setting: in the case of `COc1cccc(/C=C/c2ccc3c(C(=O)O)cccc3n2)c1` it was 1.2263; in that of `O=C(O)c1ccc2nc(/C=C/c3cccc(Cl)c3)ccc2c1`, 1.6315.
The same measure, in the same setting: in the case of `COc1cccc(/C=C/c2ccc3c(C(=O)O)ccc(C(=O)O)c3n2)c1` it was 1.1811; in that of `O=C(O)c1cccc2nc(/C=C/c3ccc(Br)cc3)ccc12`, 1.4397.
`O=C(O)c1cccc2ccc(/C=C/c3ccccc3O)nc12`: the “log K” value came out at 1.6787.
Same read-out and setting: in the case of `O=C(O)c1ccc(C(=O)O)c2nc(/C=C/c3ccc(Cl)cc3)ccc12` it was 1.2107.
Still for that read-out and setting: to `O=C(O)c1ccc(C(=O)O)c2nc(/C=C/c3cccc(Cl)c3)ccc12` belongs 1.2163.
On the same count and under the same terms, in the case of `COC1=CC(=O)c2ccc(C)nc2C1=O` it was 0.0907.
Turning to `O=C(O)c1cccc2ccc(/C=C/c3ccc(Cl)cc3)nc12`, the “log K” value is on record as 1.8165.
Same read-out and setting: to `O=C(O)c1cccc2nc(/C=C/c3ccccc3O)ccc12` belongs 1.255; to `O=C(O)c1ccc2ccc(/C=C/c3ccccc3O)nc2c1`, 1.3678; to `O=C(O)c1ccc(C(=O)O)c2nc(/C=C/c3ccccc3Cl)ccc12`, 1.2047.
